In series [1] the target is T1, P2X purinoceptor 7 (Homo sapiens) (UniProt Q99572).
T1 sequence (whole entry): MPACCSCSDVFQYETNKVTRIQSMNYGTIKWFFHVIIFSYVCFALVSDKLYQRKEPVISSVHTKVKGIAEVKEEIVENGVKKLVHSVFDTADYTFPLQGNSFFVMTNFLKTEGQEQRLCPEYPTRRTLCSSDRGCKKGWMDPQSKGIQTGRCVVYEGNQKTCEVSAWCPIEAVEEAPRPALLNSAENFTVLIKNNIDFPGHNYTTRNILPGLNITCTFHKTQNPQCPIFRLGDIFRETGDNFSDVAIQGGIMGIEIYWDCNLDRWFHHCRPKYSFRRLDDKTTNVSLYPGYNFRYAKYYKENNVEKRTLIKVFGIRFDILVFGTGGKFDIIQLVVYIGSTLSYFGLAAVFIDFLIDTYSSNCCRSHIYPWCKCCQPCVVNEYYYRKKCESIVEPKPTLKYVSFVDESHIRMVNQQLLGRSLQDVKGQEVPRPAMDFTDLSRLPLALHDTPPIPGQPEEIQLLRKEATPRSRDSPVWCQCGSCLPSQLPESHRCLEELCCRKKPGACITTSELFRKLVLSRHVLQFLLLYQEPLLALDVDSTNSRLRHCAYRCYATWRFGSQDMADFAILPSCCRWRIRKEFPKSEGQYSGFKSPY
The series can be described thus: Antagonist activity at P2X7R in human THP1 cells assessed as inhibition of LPS and BzATP-induced ROS production at 10^-6mol/L pretreated with compound followed by LPS/BzATP addition and measured after 5 hrs by kinetic chemiluminescence based fluorometric analysis. It is filed as cell-based. Particulars: THP-1. Summed up:
(§1)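 Differentiated THP-1 macrophages (10^5 cells, RPMI 1640 + 10% FBS) pretreated with antagonist at 10^-6 mol/L before LPS (10 μmol/L) and BzATP (70 μmol/L), 37 °C, 5% CO2; ROS detected as luminol (50 μM)/horseradish peroxidase (50 μg/mL) chemiluminescence on a fluorometer; H2O2 without cells as positive control.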

The target of series [2] is T1, P2X purinoceptor 7 (Homo sapiens). The series can be described thus: Antagonist activity at P2X7R in human THP1 cells assessed as inhibition of LPS and BzATP-induced cell death at 10^-6 mol/L pretreated with compound followed by LPS/BzATP addition and measured after 4 hrs by sytox green dye based flow cytometry. Particulars: THP-1.
The subject of series [3] is Mus musculus. The series can be described thus: Antiinflammatory activity against DSS-induced colitis C57BL/6J mouse model assessed as body weight loss at 2.5 mg/kg, ip administered daily and measured for 15 days relative to placebo-treated control. It is filed as functional. In short, it runs like this:
(§2)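 DSS colitis in WT mice: 3.8% DSS in drinking water days 1–5, then tap water for 10 days; compound 2.5 mg/kg given i.p. daily in 10% DMSO/PBS; cohorts of 10 mice per group, placebo as comparator; weight loss and clinical disease score tracked; colon sections at day 14 stained with H&E and histologically scored; data as mean ± SEM.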

The subject of series [4] is Mus musculus. The series can be described thus: Antiinflammatory activity against DSS-induced colitis C57BL/6J mouse model assessed as reduction in rectal bleeding at 2.5 mg/kg, ip administered daily and measured for 15 days. It is filed as functional, organism-based. Summed up: as §2
Series [5] relates to Mus musculus. Description: Antiinflammatory activity against DSS-induced colitis C57BL/6J mouse model assessed as reduction in diarrhea at 2.5 mg/kg, ip administered daily and measured for 15 days. The class given is functional, organism-based. Summed up:
as §2

Series [6] concerns the target T1, P2X purinoceptor 7 (Homo sapiens). The series can be described thus: Antagonist activity at P2X7R in human THP1 cells assessed as inhibition of LPS and BzATP-induced IL-1beta expression by measuring increase in proIL-1beta expression in cell supernatant extract at 10^-6 mol/L pretreated with compound followed by LPS/BzATP addition and measured after 6 hrs by Western blot analysis. Particulars: THP-1. It is filed as cell-based. Background: A western blot detects proteins with antibodies after separation by electrophoresis.

The target is the same in series [7]. The series can be described thus: Antagonist activity at P2X7R in human THP1 cells assessed as inhibition of LPS and BzATP-induced ROS production at 10^-6mol/L pretreated with compound followed by LPS/BzATP addition and measured after 6 hrs by kinetic chemiluminescence based fluorometric analysis. The class given is cell-based. Particulars: THP-1. In short, it runs like this: as §1

Series [8] relates to Mus musculus. The series can be described thus: Antiinflammatory activity against DSS-induced colitis C57BL/6J mouse model assessed as areas of normal colonic mucosa with straight and larger crypts on muscularis mucosa at 2.5 mg/kg, ip administered daily and measured after day 14 by hematoxylin and eosin staining based microscopic analysis. It is filed as functional, organism-based. In short, it runs like this: as §2

Series [9] in a line: Drug metabolism in human liver microsomes assessed as metabolite N-[(2,4-dichlorophenyl)methyl]-5-oxo-pyrrolidine-2-carboxamide formation at 0.2 mg/ml incubated for 60 mins by UPLC-MS/MS analysis. Particulars: 1 h. It is filed as ADME, Microsome. In short, it runs like this:
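Human liver microsomes (2 mg protein/mL) pre-activated with alamethicin in 0.1 M Tris-HCl/10 mM MgCl₂ pH 7.4, added to dried residue of 0.2 mg/mL compound solution; cofactors UDPGA 5 mM, NADPH 1.3 mM, G6P 3.3 mM, G6PD 0.5 U/mL. 37 °C, 60 min; stopped with methanol plus internal standards. Supernatant analysed by online-extraction UPLC on C18 with Q-TOF MS, ESI+.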

The target in series [10] is T1, P2X purinoceptor 7 (Homo sapiens). The series can be described thus: Antagonist activity at P2X7R in human THP1 cells assessed as inhibition of LPS and BzATP-induced mature form of IL-1beta expression in cells supernatant at 10^-6 mol/L pretreated with compound followed by LPS/BzATP addition and measured after 2 to 6 hrs by Western blot analysis. The class given is cell-based. Particulars: THP-1.

Series [11] shares this target. Description: Antagonist activity at P2X7R in human THP1 cells assessed as inhibition of LPS and BzATP-induced ROS production at 10^-6mol/L pretreated with compound followed by LPS/BzATP addition and measured after 4 hrs by kinetic chemiluminescence based fluorometric analysis. Particulars: THP-1. The class given is cell-based. In short, it runs like this: as §1
Series [12] has the same target. The series can be described thus: Antagonist activity at P2X7R in human THP1 cells assessed as inhibition of LPS and BzATP-induced mature form of IL-1beta expression in whole cell extract at 10^-6 mol/L pretreated with compound followed by LPS/BzATP addition and measured after 2 to 6 hrs by Western blot analysis. Particulars: THP-1. The class given is cell-based.

The test system of series [13] is Mus musculus. Description: Antiinflammatory activity against DSS-induced colitis C57BL/6J mouse model assessed as reduction in DAI score at 2.5 mg/kg, ip administered daily and measured for 15 days. The class given is functional. Particulars: 360 h. Summed up: as §2
In series [14] the test system is Mus musculus. Description: Antiinflammatory activity against DSS-induced colitis C57BL/6J mouse model assessed as decrease in inflammation level in colon at 2.5 mg/kg, ip administered daily and measured after day 14 by hematoxylin and eosin staining based microscopic analysis. Particulars: 336 h. It is filed as functional. In short, it runs like this:
as §2

Active and inactive are the calls of the source. The calls are words filed in the database; no cut-off is given here.

As usually defined, the inhibition in vivo is the drop in the measured response relative to a control, in per cent. As for `O=C(NCc1ccc(Cl)cc1Cl)[C@@H]1CCC(=O)N1c1cccs1`, the inhibition entry in series [1], in [2], in series [6], in series [10], in series [11] and in [12] was “Active” throughout. Besides, the Activity in the series on Mus musculus [3] came out at 50%. Moreover, the result in the series with Mus musculus [4], in the series with Mus musculus [5] and with Mus musculus [8] was Active. Moreover, the inhibition result in [7] was “inactive”. Besides, the Drug metabolism entry in [9] is listed as “Metabolite_Detected”. In addition, the inhibition in vivo at 2.5 mg/kg with Mus musculus [13] is 31%; with Mus musculus [14], 42 to 50%.
In the case of `O=C(NCc1ccc(Cl)cc1Cl)[C@@H]1CCC(=O)N1c1ccsc1`, the inhibition entry in series [1], in series [2], in series [6], in series [10], in series [11] and in series [12] was “Active” in each case. Besides, the inhibition entry in series [7] is “inactive”.

(Values after ChEMBL document CHEMBL4627246, “Pyroglutamide-Based P2X7 Receptor Antagonists Targeting Inflammatory Bowel Disease” (J Med Chem, 2020).)
